How the values were obtained:
Format in all cases: functional
Meloidogyne incognita [1] = test: Nematicidal activity against Meloidogyne incognita (root-knot nematode) assessed as cumulative percentage of egg hatching at 25 degC at 1000 umol/L on day 14 (SDW control = 35.77 +/- 4.48%)
How it was run: (§1)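 Eggs (500 in 1 mL suspension) held on a 1 cm sieve of 35 μm pore, set in the center well of a 24-well plate. About 2 mL of fatty acid solution (final 100, 1000 or 2000 μmol/L) was added, reaching only the sieve bottom. The fatty acid was dissolved in acetone/Tween-80/DMSO medium and diluted with sterile distilled water. SDW and medium served as controls. One treatment per plate, six replicates, parafilm-sealed, 25 °C. Hatched J2s were counted and the solution renewed on days 3, 7, 14 and 21; values are cumulative % hatch as mean ± SE.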

Meloidogyne incognita [2] = test: Nematicidal activity against Meloidogyne incognita (root-knot nematode) assessed as cumulative percentage of egg hatching at 25 degC at 1000 umol/L on day 7 (SDW control = 12.63 +/- 3.84%); how it was run: as §1
Meloidogyne incognita [3] = test: Nematicidal activity against Meloidogyne incognita (root-knot nematode) assessed as cumulative percentage of egg hatching at 25 degC at 100 umol/L on day 7 (SDW control = 12.63 +/- 3.84%); how it was run: as §1
Meloidogyne incognita [4] = test: Nematicidal activity against Meloidogyne incognita (root-knot nematode) assessed as cumulative percentage of egg hatching at 25 degC at 1000 umol/L on day 3 (SDW control = 0.57 +/- 0.37%); how it was run: as §1
Meloidogyne incognita [5] = test: Nematicidal activity against Meloidogyne incognita (root-knot nematode) assessed as cumulative percentage of egg hatching at 25 degC at 2000 umol/L on day 3 (SDW control = 0.57 +/- 0.37%); how it was run: as §1
Meloidogyne incognita [6] = test: Nematicidal activity against Meloidogyne incognita (root-knot nematode) assessed as cumulative percentage of egg hatching at 25 degC at 2000 umol/L on day 21 (SDW control = 44.87 +/- 3.93%); how it was run: as §1
Meloidogyne incognita [7] = test: Nematicidal activity against second-stage juvenile of Meloidogyne incognita (root-knot nematode) assessed as mortality at 25 degC at 1000 umol/L after 12 hr (reference value: 1.79 to 3.30%)
Meloidogyne incognita [8] = test: Nematicidal activity against second-stage juvenile of Meloidogyne incognita (root-knot nematode) assessed as mortality at 25 degC at 100 umol/L after 12 hr (reference value: 1.79 to 3.30%)
Meloidogyne incognita [9] = test: Nematicidal activity against Meloidogyne incognita (root-knot nematode) root-knot nematodes assessed as cumulative percentage of egg hatching at 25 degC at 100 umol/L on day 3 (SDW control = 0.57 +/- 0.37%); how it was run: as §1
Meloidogyne incognita [10] = test: Nematicidal activity against Meloidogyne incognita (root-knot nematode) assessed as cumulative percentage of egg hatching at 25 degC at 100 umol/L on day 21 (SDW control = 44.87 +/- 3.93%); how it was run: as §1
Meloidogyne incognita [11] = test: Nematicidal activity against second-stage juvenile of Meloidogyne incognita (root-knot nematode) assessed as mortality at 25 degC at 2000 umol/L after 24 hr Rvb = 1.47 to 2.51%)
Meloidogyne incognita [12] = test: Nematicidal activity against second-stage juvenile of Meloidogyne incognita (root-knot nematode) assessed as mortality at 25 degC at 100 umol/L after 24 hr (reference value: 1.47 to 2.51%)
Meloidogyne incognita [13] = test: Nematicidal activity against second-stage juvenile of Meloidogyne incognita (root-knot nematode) assessed as mortality at 25 degC at 1000 umol/L after 24 hr Rvb = 1.47 to 2.51%)
Meloidogyne incognita [14] = test: Nematicidal activity against Meloidogyne incognita (root-knot nematode) assessed as cumulative percentage of egg hatching at 25 degC at 1000 umol/L on day 21 (SDW control = 44.87 +/- 3.93%); how it was run: as §1
Meloidogyne incognita [15] = test: Nematicidal activity against second-stage juvenile of Meloidogyne incognita (root-knot nematode) assessed as mortality at 25 degC at 2000 umol/L after 12 hr (reference value: 1.79 to 3.30%)
Meloidogyne incognita [16] = test: Nematicidal activity against Meloidogyne incognita (root-knot nematode) assessed as cumulative percentage of egg hatching at 25 degC at 100 umol/L on day 14 (SDW control = 35.77 +/- 4.48%); how it was run: as §1
Meloidogyne incognita [17] = test: Nematicidal activity against Meloidogyne incognita (root-knot nematode) assessed as cumulative percentage of egg hatching at 25 degC at 2000 umol/L on day 14 (SDW control = 35.77 +/- 4.48%); how it was run: as §1
Meloidogyne incognita [18] = test: Nematicidal activity against Meloidogyne incognita (root-knot nematode) assessed as cumulative percentage of egg hatching at 25 degC at 2000 umol/L on day 7 (SDW control = 12.63 +/- 3.84%); how it was run: as §1

| Structure (SMILES) | Activity (Meloidogyne incognita [1]) [%] | Activity (Meloidogyne incognita [2]) [%] | Activity (Meloidogyne incognita [3]) [%] | Activity (Meloidogyne incognita [4]) [%] | Activity (Meloidogyne incognita [5]) [%] | Activity (Meloidogyne incognita [6]) [%] | mortality at 1000 µM (Meloidogyne incognita [7]) [%] | mortality at 100 µM (Meloidogyne incognita [8]) [%] | Activity (Meloidogyne incognita [9]) [%] | Activity (Meloidogyne incognita [10]) [%] | mortality at 2000 µM (Meloidogyne incognita [11]) [%] | mortality at 100 µM (Meloidogyne incognita [12]) [%] | mortality at 1000 µM (Meloidogyne incognita [13]) [%] | Activity (Meloidogyne incognita [14]) [%] | mortality at 2000 µM (Meloidogyne incognita [15]) [%] | Activity (Meloidogyne incognita [16]) [%] | Activity (Meloidogyne incognita [17]) [%] | Activity (Meloidogyne incognita [18]) [%] |
| --- | --- | --- | --- | --- | --- | --- | --- | --- | --- | --- | --- | --- | --- | --- | --- | --- | --- | --- |
| CCCC(=O)O [BUTYRIC ACID] | 17.17 | 7.87 | 6.7 | 2 | 0.67 | 14.13 | 3.34 | 2.55 | 1.6 | 20.37 | 3.28 | 2.91 | 2.34 | 21.47 | 3.23 | 13.9 | 8.17 | 4.47 |
| CCCCCCCCCC(=O)O [DECANOIC ACID] | 11.5 | 4.77 | 4.73 | 0.97 | 0.23 | 7.1 | 16.9 | 2.01 | 0.43 | 25.93 | 61 | 5.16 | 1.63 | 16.4 | 25.2 | 19.57 | 4.8 | 2.07 |
| CCCCCCCCCCCC(=O)O [DODECANOATE] | 20.37 | 12.7 | 4.73 | 3.67 | 1.6 | 20.77 | 21.3 | 1.22 | 0.5 | 27.1 | 41.3 | 15.8 | 2.46 | 24.17 | 38 | 20.1 | 17.47 | 7.57 |
| CCCCCC(=O)O [HEXANOATE] | 16.67 | 7.67 | 2.97 | 2.77 | 0.8 | 19.67 | 1.09 | 0.39 | 0.87 | 15.97 | 4.44 | 1.5 | 2.29 | 21.2 | 2.02 | 9.57 | 14.4 | 6.4 |
| CCCCC/C=C\C/C=C\CCCCCCCC(=O)O [LINOLEIC ACID] | 20.43 | 6.6 | 6.17 | 0.13 | 0.33 | 11.33 | 4.72 | 3.12 | 0.33 | 37.97 | 5.1 | 3.72 | 3.3 | 29.47 | 3.41 | 29.8 | 5.87 | 2.3 |
| CCCCCCCCCCCCCC(=O)O [MYRISTIC ACID] | 12.93 | 1.47 | 8.87 | 0.37 | 0.27 | 20 | 2.29 | 1.31 | 1.8 | 27.67 | 3.76 | 2.46 | 1.57 | 23.97 | 2.11 | 18.4 | 12 | 1.53 |
| CCCCCCCC(=O)O [OCTANOIC ACID] | 16.87 | 9.03 | 8.6 | 2.6 | 0.73 | 15.07 | 65.6 | 1.65 | 2.3 | 30.93 | 56.4 | 40.5 | 1.08 | 21 | 49.9 | 23.63 | 13.07 |  |
| CCCCCCCC/C=C\CCCCCCCC(=O)O [OLEIC ACID] | 18.53 | 6.03 | 6.07 | 0.67 | 1.23 | 21.8 | 4.52 | 3.54 | 1.47 | 24.93 | 4.58 | 3.54 | 2.42 | 25.57 | 4.49 | 16.6 | 16.53 | 7.47 |
| CCCCCCCCCCCCCCCC(=O)O [PALMITIC ACID] | 9.53 | 2.8 | 5.73 | 0.23 | 0.7 | 20.17 | 6.71 | 3.33 | 1.13 | 22.3 | 4.91 | 3.36 | 3.03 | 13.4 | 5.44 | 15.07 | 17.23 | 6.63 |
